In paper PMC9906001 (Pulmonary Circulation, 2023):
“And” between values parts separate entries of the source, which are not always exact repeats. Identical values can stand only once.

Tests used:
[1] = system: Japanese patients with pulmonary arterial hypertension; test: Hemodynamic measurements by right heart catheterization; type: in vivo, human
Method in brief: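 RHC at baseline and Week 12, pre-inhalation and 15 and 30 min after inhaling test compound (6 µg/breath, starting 3 breaths four times daily). CO by thermodilution or indirect Fick per site, with the same method per patient. PVR = (mPAP−PAWP)/CO; PVRI = (mPAP−PAWP)/cardiac index (CO/BSA). Lower of 15/30-min PVRI taken as Week-12 "best". Significance: 95% CI of mean change excluding 0.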

[2] = system: Japanese patients with pulmonary arterial hypertension; test: 6-minute walking distance and Borg Dyspnea Score; type: in vivo, human
Method in brief: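 Single-arm, open-label study: test compound nebulised at 6 µg/breath from a 0.6 mg/mL solution, started at 3 breaths (18 µg)/session four times daily. Peak 6MWD taken 10–60 min after inhalation, trough 6MWD at least 4 h post-inhalation. Borg score was a secondary endpoint. Change from baseline; significance taken as a two-sided 95% CI excluding 0.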

[3] = system: Japanese patients with pulmonary arterial hypertension; test: WHO functional class; type: in vivo, human
Method in brief: (§1)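 Multicentre, non-randomised, single-arm study: 12-week main period plus 40-week extension. Nebulised test compound given as 0.6 mg/mL at 6 µg/breath, starting 3 breaths (18 µg)/session four times daily. Patients 18–75 y with PAH; stable background ERA/PDE5 inhibitor/sGC stimulator allowed; no other prostacyclin-pathway drugs. Secondary endpoints reported as change from baseline.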

[4] = system: Japanese patients with pulmonary arterial hypertension; test: NT-proBNP levels; type: in vivo, human
Method in brief: as §1

[5] = system: Japanese patients with pulmonary arterial hypertension; test: Quality of life, Minnesota Living with Heart Failure questionnaire; type: in vivo, human
Method in brief: as §1

[6] = system: Japanese patients with pulmonary arterial hypertension; test: Time to clinical worsening; type: in vivo, human
Method in brief: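 Clinical worsening was defined as death, transplantation, hospitalisation for worsening PAH, or start of additional PAH-specific therapy. Followed during the 12-week main and 40-week long-term periods of open-label nebulised test compound (6 µg/breath, starting 3 breaths/session four times daily), in addition to background ERA and/or PDE5 inhibitor/sGC stimulator.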

[7] = system: Japanese patients with pulmonary arterial hypertension; test: Safety: adverse events and safety parameters over 52 weeks; type: in vivo, human
Method in brief: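 Over the 52 weeks of nebulised test compound (6 µg/breath, starting 3 breaths four times daily), AEs were coded by MedDRA v24.0 preferred term. Monitoring covered clinical laboratory tests, blood pressure, pulse, SpO2, ECG, chest X-ray, pulmonary function, arterial blood gas and body weight. Safety set: patients who received at least one dose.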

[8] = Plasma pharmacokinetics in Japanese PAH patients; type: in vivo, human
[9] = Plasma pharmacokinetics in Japanese healthy adults, single inhalation; type: in vivo, human; conditions: 18 and 36 μg inhaled
[10] = 54 μg inhaled, non-Japanese PAH patients; cited from earlier work
[11] = Week 12, 15 min post-inhalation, n = 17
[12] = Week 12, 30 min post-inhalation, n = 17
[13] = Week 12, post-inhalation best, n = 17
[14] = Week 12, pre-inhalation (trough treprostinil level), n = 17
[15] = Week 12, pre-inhalation, n = 17
[16] = over 52 weeks, n = 17, listed as treprostinil
[17] = human, plasma, inhaled or intranasal, 54 ug

CCCCC[C@H](O)CC[C@@H]1[C@H]2Cc3cccc(OCC(=O)O)c3C[C@H]2C[C@H]1O [inhaled treprostinil, Treprostinil]
Best change from baseline in PVRI at Week 12 ([1]; 13 patients receiving a combination of an ERA and a PDE5 inhibitor/sGC stimulator): −36.7 ± 25.0%
CO [1, 11]: 4.9 ± 1.6 L/min
Cardiac index [1, 11]: 3.0 ± 0.9 L/min/m^2
PAWP [1, 11]: 9.4 ± 4.2 mmHg
PVR [1, 11]: 4.5 ± 1.8 Wood units
PVRI [1, 11]: 7.4 ± 2.8 Wood units·m^2
SVR [1, 11]: 17.8 ± 6.5 Wood units
SVRI [1, 11]: 28.8 ± 9.5 Wood units·m^2
SvO2 [1, 11]: 71.3 ± 5.6%
mPAP [1, 11]: 30.5 ± 10.1 mmHg
mRAP [1, 11]: 4.5 ± 3.1 mmHg
CO [1, 12]: 5.0 ± 1.5 L/min
Cardiac index [1, 12]: 3.0 ± 0.9 L/min/m^2
PAWP [1, 12]: 8.9 ± 3.9 mmHg
PVR [1, 12]: 4.4 ± 2.0 Wood units
PVRI [1, 12]: 7.3 ± 3.1 Wood units·m^2
SVR [1, 12]: 17.7 ± 6.2 Wood units
SVRI [1, 12]: 28.7 ± 9.2 Wood units·m^2
SvO2 [1, 12]: 70.0 ± 5.8%
mPAP [1, 12]: 30.1 ± 10.3 mmHg
mRAP [1, 12]: 4.8 ± 3.3 mmHg
CO [1, 13]: 5.1 ± 1.7 L/min
Cardiac index [1, 13]: 3.1 ± 0.9 L/min/m^2
PAWP [1, 13]: 8.5 ± 4.0 mmHg
PVR [1, 13]: 4.2 ± 1.9 Wood units
PVRI [1, 13]: 6.9 ± 2.9 Wood units·m^2
SVR [1, 13]: 17.5 ± 6.4 Wood units
SVRI [1, 13]: 28.4 ± 9.4 Wood units·m^2
SvO2 [1, 13]: 71.5 ± 5.5%
mPAP [1, 13]: 29.8 ± 9.9 mmHg
mRAP [1, 13]: 4.4 ± 3.0 mmHg
Change from baseline in PVR [1, 14]: −19.6 ± 26.8%
Change from baseline in PVRI [1, 14]: −19.2 ± 26.8%
Change from baseline in mPAP [1, 14]: −4.0 ± 6.1 mmHg
CO [1, 15]: 4.6 ± 1.3 L/min
Cardiac index [1, 15]: 2.8 ± 0.8 L/min/m^2
PAWP [1, 15]: 8.8 ± 4.1 mmHg
PVR [1, 15]: 5.7 ± 2.2 Wood units
PVRI [1, 15]: 9.3 ± 3.1 Wood units·m^2
SVR [1, 15]: 19.5 ± 6.2 Wood units
SVRI [1, 15]: 31.7 ± 8.7 Wood units·m^2
SvO2 [1, 15]: 71.2 ± 5.3%
mPAP [1, 15]: 34.1 ± 9.8 mmHg
mRAP [1, 15]: 5.0 ± 3.5 mmHg
Best change from baseline in PVRI at Week 12 ([1]; one patient who was treatment-naïve): −54.7%
% Change from baseline to Week 12 in CO ([1]; post-inhalation best, n = 17): 18.3 ± 20.0 (8.0 to 28.6) %
% Change from baseline to Week 12 in PAWP ([1]; post-inhalation best, n = 17): 24.2 ± 60.9 (−7.1 to 55.5) %
% Change from baseline to Week 12 in PVR ([1]; post-inhalation best, n = 17): −39.7 ± 25.6 (−52.9 to −26.5) %
% Change from baseline to Week 12 in PVRI (primary endpoint) ([1]; post-inhalation best, n = 17): −39.4 ± 25.5 (−52.6 to −26.3) %
% Change from baseline to Week 12 in SVR ([1]; post-inhalation best, n = 17): −15.3 ± 24.0 (−27.7 to −3.0) %
% Change from baseline to Week 12 in SVRI ([1]; post-inhalation best, n = 17): −14.8 ± 24.4 (−27.4 to −2.3) %
% Change from baseline to Week 12 in SvO2 ([1]; post-inhalation best, n = 17): 2.7 ± 5.8 (−0.3 to 5.7) %
% Change from baseline to Week 12 in cardiac index ([1]; post-inhalation best, n = 17): 17.8 ± 20.3 (7.3 to 28.2) %
% Change from baseline to Week 12 in mPAP ([1]; post-inhalation best, n = 17): −21.7 ± 19.7 (−31.9 to −11.6) %
% Change from baseline to Week 12 in mRAP ([1]; post-inhalation best, n = 17): −0.3 ± 57.0 (−31.9 to 31.2) %
Change from baseline to Week 12 in PVR ([1]; post-inhalation best, n = 17): −2.9 ± 2.0 (−4.0 to −1.9) Wood units
Change from baseline to Week 12 in PVRI ([1]; post-inhalation best, n = 17): −4.7 ± 3.0 (−6.2 to −3.1) Wood units·m^2
Change from baseline to Week 12 in SVR ([1]; post-inhalation best, n = 17): −3.3 ± 4.4 (−5.6 to −1.1) Wood units
Change from baseline to Week 12 in SVRI ([1]; post-inhalation best, n = 17): −5.3 ± 7.3 (−9.1 to −1.5) Wood units·m^2
Change from baseline to Week 12 in mPAP ([1]; post-inhalation best, n = 17): −8.3 ± 6.8 (−11.8 to −4.8) mmHg
Best change from baseline in PVRI at Week 12 ([1]; three patients receiving an ERA): −46.0 ± 35.1%
Mean change from baseline in trough 6MWD ([2]; Week 12): +17.8 ± 35.5 m
Change from baseline in Borg Dyspnea Score ([2]; Weeks 6, 12, and 52): No significant changes
WHO functional class improved ([3]; Week 12): four
WHO functional class I ([3]; Week 12 (n = 17)): 1 (5.9) n (%)
WHO functional class II ([3]; Week 12 (n = 17)): 13 (76.5) n (%)
WHO functional class III ([3]; Week 12 (n = 17)): 3 (17.6) n (%)
WHO functional class I ([3]; Week 52 (n = 16)): 2 (12.5) n (%)
WHO functional class II ([3]; Week 52 (n = 16)): 12 (75.0) n (%)
WHO functional class III ([3]; Week 52 (n = 16)): 2 (12.5) n (%)
WHO functional class shift II -> I ([3]; baseline to Week 12 (n = 17)): 1 (5.9) n (%)
WHO functional class shift II -> II ([3]; baseline to Week 12 (n = 17)): 10 (58.8) n (%)
WHO functional class shift III -> II ([3]; baseline to Week 12 (n = 17)): 3 (17.6) n (%)
WHO functional class shift III -> III ([3]; baseline to Week 12 (n = 17)): 3 (17.6) n (%)
WHO functional class shift II -> I ([3]; baseline to Week 52 (n = 16)): 2 (12.5) n (%)
WHO functional class shift II -> II ([3]; baseline to Week 52 (n = 16)): 9 (56.3) n (%)
WHO functional class shift III -> II ([3]; baseline to Week 52 (n = 16)): 3 (18.8) n (%)
WHO functional class shift III -> III ([3]; baseline to Week 52 (n = 16)): 2 (12.5) n (%)
Deterioration of WHO functional class ([3]; throughout the 52 weeks): no patient
Mean change from baseline in NT-proBNP level ([4]; Week 6): -34.6 ± 100.0 pg/mL
Mean change from baseline in NT-proBNP level ([4]; Week 12): -35.5 ± 165.5 pg/mL
Mean change from baseline in NT-proBNP level ([4]; Week 52): -77.1 ± 194.1 pg/mL
Mean change from baseline in MLWHF global score ([5]; Week 12): −6.6 ± 12.1
Mean change from baseline in MLWHF global score ([5]; Week 52): −5.8 ± 13.4
Add-on therapy with a PDE5 inhibitor/sGC stimulator ([6]; long-term treatment period, patients who had been receiving an ERA): two patients
Needed additional PAH-specific therapy ([6]; main treatment period (12 weeks)): no patient
Death, transplantation, or hospitalization due to worsening PAH ([6]; throughout the 52 weeks): no patient
AE related to treprostinil: cough ([7]; 52-week period): 47.1%
AE related to treprostinil: headache ([7]; 52-week period): 58.8%
AE related to treprostinil: hot flush ([7]; 52-week period): 23.5%
AE related to treprostinil: throat irritation ([7]; 52-week period): 29.4%
Intensity of AEs ([7]; all AEs, 52-week period): mild‐moderate intensity
Tolerability ([7]; four times daily in Japanese patients with PAH): well tolerated
AE related to treprostinil: Blood pressure decreased ([7]; over 52 weeks, n = 17): 2 (11.8) n (%)
AE related to treprostinil: Diarrhoea ([7]; over 52 weeks, n = 17): 2 (11.8) n (%)
AE related to treprostinil: Dizziness ([7]; over 52 weeks, n = 17): 2 (11.8) n (%)
AE related to treprostinil: Head discomfort ([7]; over 52 weeks, n = 17): 3 (17.6) n (%)
AE related to treprostinil: Hot flush ([7]; over 52 weeks, n = 17): 4 (23.5) n (%)
AE related to treprostinil: Nausea ([7]; over 52 weeks, n = 17): 3 (17.6) n (%)
AE related to treprostinil: Oropharyngeal discomfort ([7]; over 52 weeks, n = 17): 3 (17.6) n (%)
AE related to treprostinil: Oropharyngeal pain ([7]; over 52 weeks, n = 17): 2 (11.8) n (%)
AE related to treprostinil: Pyrexia ([7]; over 52 weeks, n = 17): 2 (11.8) n (%)
AE related to treprostinil: cough ([7]; over 52 weeks, n = 17): 8 (47.1) n (%)
AE related to treprostinil: headache ([7]; over 52 weeks, n = 17): 10 (58.8) n (%)
AE related to treprostinil: throat irritation ([7]; over 52 weeks, n = 17): 5 (29.4) n (%)
Deaths ([7]; over 52 weeks, n = 17): no deaths
Deaths [7, 16]: 0 n (%)
Total patients with at least one AE [7, 16]: 17 n (%) and 17 (100.0) n (%)
Total patients with at least one AE related to treprostinil [7, 16]: 17 n (%) and 17 (100.0) n (%)
MRT [8, 17]: 55.8 ± 10.2 min
Vd/F [8, 17]: 76.7 ± 52.2 L
k el [8, 17]: 0.000272 s⁻¹
Time detectable in the plasma after inhalation ([8]; nine breaths (54 μg) four times daily): approximately 4 h
Mean C max, Japanese vs non-Japanese healthy adults [9]: 1.2 fold
Geometric mean C max [10]: 1.02 ng/mL
